Published values gathered from unrelated publications.
Target: Phosphatidylinositol 5-phosphate 4-kinase type-2 gamma (PIP4K2C, Homo sapiens, UniProt Q8TBX8)
Residues used in one study (Q8TBX8 1-421): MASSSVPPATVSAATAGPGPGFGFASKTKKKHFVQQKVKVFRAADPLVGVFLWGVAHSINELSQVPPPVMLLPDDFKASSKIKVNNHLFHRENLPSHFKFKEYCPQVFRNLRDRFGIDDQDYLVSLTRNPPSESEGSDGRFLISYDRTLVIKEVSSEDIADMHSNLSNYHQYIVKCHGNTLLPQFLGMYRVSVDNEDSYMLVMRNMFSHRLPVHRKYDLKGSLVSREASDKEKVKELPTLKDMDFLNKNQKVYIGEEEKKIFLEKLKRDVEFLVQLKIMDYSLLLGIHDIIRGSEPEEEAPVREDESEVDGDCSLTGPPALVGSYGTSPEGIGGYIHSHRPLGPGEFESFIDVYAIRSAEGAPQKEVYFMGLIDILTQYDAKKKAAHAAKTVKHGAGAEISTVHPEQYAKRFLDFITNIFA

SMILES	effect on	technique	concentration	remaining binding [%]
C[C@H]1CCN(c2nccc(-c3cnn4ncccc34)n2)C1	binding	–	1 µM	42
O=C(c1ccc(Nc2ncc(Cl)c(-c3cc4ccccc4s3)n2)cc1)N1CCC(N2CCCC2)CC1	binding	competition with immobilised ligand	1 µM	6.7
FC(F)(F)Oc1cccc(-c2cnc3ccc(-c4ccncc4)nn23)c1	cell-free assay	competition with immobilised ligand	5 µM	32
CCS(=O)(=O)c1cc2cc(C[C@](O)(CC(C)(C)c3ccc(F)cc3C(N)=O)C(F)(F)F)[nH]c2cn1	cell-free assay	competition with immobilised ligand	1 µM	100
N[C@@H]1CCN(c2nccc(-c3cnn4ncccc34)n2)C1	binding	–	1 µM	64
O=C(N1CCS(=O)(=O)CC1)N1C[C@H](c2ccc(OC(F)(F)F)cc2)C[C@H](c2nc(C3CC3)no2)C1	cell-free assay	competition with immobilised ligand	1 µM	96
O=C(NCCCN1CCOCC1)c1ccc(Nc2ncc(Cl)c(-c3ccc(Cl)s3)n2)cc1	binding	competition with immobilised ligand	1 µM	15
CN(CCCC(F)(F)F)c1nccc(-c2cnn3ncccc23)n1	binding	–	1 µM	100
O=C(NCC1CCOCC1)c1n[nH]cc1NC(=O)c1c(F)cccc1F	binding	competition with immobilised ligand	1 µM	91
c1ccc(N2CCN(Cc3nc4ccccc4[nH]3)CC2)nc1	binding	competition with immobilised ligand	1 µM	86
COc1cnc(Nc2cccc(S(N)(=O)=O)c2)nc1N1CCN(c2ccccc2)CC1	binding	competition with immobilised ligand	1 µM	95
Cc1cnc(Nc2ccc(C(=O)N3CCC(N4CCCC4)CC3)cc2)nc1-c1cc2ccccc2s1	binding	competition with immobilised ligand	1 µM	5.6
CNC(=O)[C@@H]1CC[C@@H](n2c(-c3ccc4cnccc4c3)nc3ccc(C(=O)NCc4cccc(C(N)=O)c4)cc32)C1	binding	competition with immobilised ligand	1 µM	91
CC(=O)N1CCC(c2ccc(C(=O)NC3=NCCN3)cc2C(F)(F)F)CC1	cell-free assay	competition with immobilised ligand	1 µM	94
CN(C)c1ncc(F)c(-c2cnn3ncccc23)n1	binding	–	1 µM	95
Cn1cc(Cl)c2c(Oc3c(F)cc(Nc4cc(Cl)nc(N)n4)cc3F)ccnc21	cell-free assay	competition with immobilised ligand	0.1 µM	96
CN(C)c1nccc(-c2cnc3ncccn23)n1	binding	–	1 µM	93
COc1ncc2cc3ccccc3nc2c1C#N	cell-free assay	competition with immobilised ligand	5 µM	100
Cc1cnn2ncc(-c3ccnc(N(C)C)n3)c2c1	binding	–	1 µM	80
Cc1nc(NC(=O)N2CCC[C@H]2C(N)=O)sc1-c1ccnc(C(C)(C)C(F)(F)F)c1	binding	competition with immobilised ligand	10 µM	100
CNC(=O)c1ccc(Nc2ncc(C(F)(F)F)c(NCc3nccnc3N(C)S(C)(=O)=O)n2)cc1	cell-free assay	competition with immobilised ligand	0.1 µM	40
CN(C)c1nccc(-c2cnn3ncccc23)n1	binding	–	1 µM	100
